PERK inh: block of dimerizer-induced PERK translation repression, primary screen, PERK inhibitor project, CHO PERK-DD cells, SEAP luminescence, HTS; Eukaryotic translation initiation factor 2-alpha kinase 3 (Homo sapiens), Q9NZJ5; CHO PERK-DD fusion, SEAP luminescence translation reporter; inhibition, % at 5.6 µM; 220,000 compounds, 0.17% hits; AID 1416, 2008;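 active = inhibition above the mean inhibition of all tested compounds plus 3 SD, set separately per screening campaign, cut at about 2.9% in these data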;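 also: PERK kinase domain activated by AP20187 dimerizer at 100 nM; 0% = DMSO with dimerizer and 100% = rapamycin at 8.4 µM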
STAT1 blocker: STAT1 signaling inhibitors, primary screen, cell-based, HTS, luciferase reporter. inhibition, % at 5.5 µM. 200,000 compounds, 0.35% hits. NIH 3T3 STAT1-luciferase reporter, IFN-gamma, luminescence. AID 920, 2007;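 active = inhibition above a set limit, the mean inhibition across all tested compounds plus 3 SD, cut at about 34% in these data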;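 also: 0% = IFN-gamma with DMSO and 100% = IFN-gamma with 300 µM nifuroxazide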
STAT3 act: IL-6 driven STAT3 reporter potentiators, primary screen, U3A cells, luciferase, luminescence, MLSCN library; IL-6 STAT3-luciferase reporter; 100% = signal with IL-6 EC80 alone; 190,000 compounds, 0.91% hits; AID 871, 2007; activation (% of control), % at 5.6 µM;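 active = activation above the screen-wide mean of compound activation plus 3 SD, cut at about 130% in these data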;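 also: 0% = background luminescence of wells with medium and substrate only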
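Material: human STAT1-deficient U3A cells with stable STAT3-luciferase reporter / Probe or stimulus: IL-6 stimulus at 33 ng/mL final / Schedule: 1 h compound pre-exposure, 6 h IL-6 stimulation, 37 °C / Technique: luminescence / Read-out basis: percent of IL-6-only median luminescence / Control set: IL-6-only high control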
STAT3 inh: IL-6 driven STAT3 reporter inhibitors, primary screen, U3A cells, luciferase, luminescence, MLSCN library; IL-6 STAT3-luciferase reporter; host cell line lacks STAT1; inhibition, % at 5.5 µM; 190,000 compounds, 0.89% hits;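 active = inhibition above the mean inhibition across all screened compounds plus 3 SD, cut at about 44% in these data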;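 also: 0% = DMSO only wells and 100% = 100 µM nifuroxazide control wells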
Active calls of the source: *; nt = not tested or not shown. A selection: hits, their analogues and other compounds. The true share with any hit is near 1.8%.

SMILES	PERK inh	STAT1 blocker	STAT3 act	STAT3 inh
CC[C@@]1(O)C(=O)OCc2c1cc1n(c2=O)Cc2cc3ccccc3nc2-1	6.0*	nt	nt	nt
N/C(=N\[N+](=O)[O-])NCCCC(NC(=O)CNC(=O)c1ccccc1)C(=O)O (stereo unspecified)	0	-3	97	9
CCn1nc(/C=C/c2ccccc2)nc2c(=O)n(C)c(=O)nc1-2	0	86*	39	74*
COc1ccc(C(=O)N2CCCC2=O)cc1	3.0*	-1	94	9
C=CC1CN2CCC1CC2[C@@H](OC(=O)c1ccc(OC)cc1)c1ccnc2ccccc12 (stereo partly specified)	-1	4	98	3
Cc1ccc(-c2nc3ccccc3c(=O)n2-c2ccncc2)cc1	-1	-13	99	3
CCC(=NCCc1c[nH]c2ccccc12)c1c(O)n(-c2ccc(C)cc2)c(=O)[nH]c1=O	0	6	103	-3
NC(=S)c1cn(C2OC(CO)C(O)C2O)c2ncnc(N)c12 (stereo unspecified)	3.1*	nt	nt	nt
Cc1ccc2nc(N3CCC(C(=O)N4CCC5(CC4)OCCO5)CC3)sc2c1	0	-15	100	5
O=c1c2ccccc2nc(-c2ccoc2)n1-c1ccccc1	0	4	94	7
CCN1/C(=C\C=C\C2=[N+](CC)c3ccccc3C2(C)C)C(C)(C)c2ccccc21	-4	56*	16	100*
c1ccc2c(CNC3CCCCC3)c[nH]c2c1	0	3	137*	-48
CN1C(=O)C(=Cc2ccc(SC3CCCCC3)o2)C(=O)N(C)C1=O	3.0*	-1	112	0
CC[C@@]1(O)C(=O)OCc2c1cc1n(c2=O)Cc2cc3c(NC(=O)CN)cccc3nc2-1	1	nt	nt	nt
COc1ccc(CC(=O)N2CCN(C)CC2)cc1	1	0	103	0
O=C(CCS(=O)(=O)c1ccc(Br)cc1)N1CCC2(CC1)OCCO2	0	48*	94	14
CN(C)c1ccc(/C=C/c2cc[n+](C)c3ccccc23)cc1	0	26	43	72*
N=c1c2c(n(Cc3ccc(Cl)cc3Cl)c3c1CCC3)CCCC2	0	25	61	51*
CC(C)(C)NC(=S)/N=C(\N)N[N+](=O)[O-]	2	3	98	6
CCN(CC)CC(=O)Nc1ccc(Cl)cc1C(=O)c1ccccc1	0	-2	105	-2
C[C@H]1CC[C@@]2(C)[C@@H](CC[C@@H]3[C@@H]2CC[C@]2(C)[C@@H](O)CC[C@@H]32)C1	1	nt	nt	nt
CC(C)(C)c1cc([N+](=O)[O-])cc(C(C)(C)C)c1O	1	59*	52	60*
CCC1(OC(=O)CN)C(=O)OCc2c1cc1n(c2=O)Cc2cc3ccccc3nc2-1 (stereo unspecified)	4.9*	nt	nt	nt
O=c1[nH]c(=O)n(Cc2ccco2)c(O)c1C=NCCN1CCNCC1	2	nt	nt	nt
CC12CC[C@H]3[C@@H](CCC4(O)C[C@H](O)CCC34/C=N/NC(=O)c3ccccc3O)C1(O)CCC2C1=CC(=O)OC1 (stereo partly specified)	3.1*	nt	nt	nt
SMILES	PERK inh	STAT1 blocker	STAT3 act	STAT3 inh
CC12CC[C@H]3[C@@H](CCC4(O)C[C@H](O)CCC34/C=N/NC(=O)c3ccc(O)cc3)C1(O)CCC2C1=CC(=O)OC1 (stereo partly specified)	2.9*	nt	nt	nt
CSc1ccc(C(=O)C2CCCN(Cc3cnc(SC)nc3)C2)cc1 (stereo unspecified)	-1	3	106	-5
CC(C(=O)c1c[nH]c2ccccc12)N1CCc2ccccc2C1 (stereo unspecified)	0	-14	134*	-37
O=C(C(=O)N1CCOCC1)c1cn(Cc2ccc(F)cc2)c2ccccc12	0	nt	nt	nt
CCn1c(O)c(/C(C)=N/N2CCCCC2c2cccnc2)c(=O)[nH]c1=S (stereo unspecified)	-1	14	87	16
Cc1cc(C)cc(N2C(=O)NC(=O)/C(=C\c3cccn3-c3ccccc3)C2=O)c1	0	21	106	-3
O=C1C=Cc2ccccc2C1=O	1	9	141*	-44

Screens as filed in PubChem.
